Results reported in ChEMBL document CHEMBL2331224 (J Med Chem, 2013).
Activity calls are given as the source filed them. The rule behind the calls is not given here.

Key:
Rattus norvegicus = assay: Hepatotoxicity in Sprague-Dawley rat at 30 mg/kg/day, po for 28 days; assay type: toxicity, organism-based; parameters: route oral; settings: in vivo, 672 h
Summary of the method: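 Male and female SD rats, four weeks old on arrival, two per cage. Oral 30 mg/kg/day or vehicle (1% ethanol/0.5% CMC in water, 5 mL/kg) for 28 days, body weight recorded daily. After overnight fasting and isoflurane anaesthesia, liver, brain, kidney, spleen and testis were weighed, and serum was collected (2000g, 10 min, 4 °C) for blood chemistry.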

Mus musculus = assay: Toxicity in ICR mouse assessed as increase in blood total cholesterol level at 30 mg/kg/day, po for 7 days; assay type: organism-based; parameters: route oral; settings: in vivo, 168 h
Summary of the method: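 Male ICR mice, 6−7 weeks old, four per cage, grouped by body weight. Oral 30 mg/kg or vehicle (1% ethanol/0.5% CMC in water, 10 mL/kg) once daily for 7 days, body weight recorded daily. After overnight fasting, mice were weighed under ether, and liver was removed and weighed. Serum was analysed on a dry-chemistry analyser for TG, TCHO, ALP, CRE, BUN and other markers. n = 7−23, ANOVA.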

[1] = target: T1, Retinoic acid receptor RXR-gamma (Homo sapiens) (UniProt P48443); assay: Partial agonist activity at RXRgamma (unknown origin) by luciferase reporter gene assay relative to LGD1069
T1 sequence (whole entry): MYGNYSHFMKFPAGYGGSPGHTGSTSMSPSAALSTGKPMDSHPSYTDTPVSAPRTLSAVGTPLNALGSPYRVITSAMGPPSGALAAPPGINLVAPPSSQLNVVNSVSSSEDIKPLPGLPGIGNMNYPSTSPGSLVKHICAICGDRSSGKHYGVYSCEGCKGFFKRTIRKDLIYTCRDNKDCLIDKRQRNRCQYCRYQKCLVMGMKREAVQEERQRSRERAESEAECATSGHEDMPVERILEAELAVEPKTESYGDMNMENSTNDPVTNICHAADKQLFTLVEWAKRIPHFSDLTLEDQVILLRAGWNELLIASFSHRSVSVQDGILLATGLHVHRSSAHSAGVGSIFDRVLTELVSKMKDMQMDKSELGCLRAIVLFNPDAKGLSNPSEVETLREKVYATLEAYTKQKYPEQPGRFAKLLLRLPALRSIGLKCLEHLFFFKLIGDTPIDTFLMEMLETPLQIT

[2] = target: T2, Retinoic acid receptor RXR-alpha (Homo sapiens) (UniProt P19793); assay: Partial agonist activity at RXRalpha (unknown origin) expressed in COS1 cells after 18 hrs by luciferase reporter gene assay relative to bexarotene; assay type: cell-based; settings: COS-1
T2 sequence (whole entry): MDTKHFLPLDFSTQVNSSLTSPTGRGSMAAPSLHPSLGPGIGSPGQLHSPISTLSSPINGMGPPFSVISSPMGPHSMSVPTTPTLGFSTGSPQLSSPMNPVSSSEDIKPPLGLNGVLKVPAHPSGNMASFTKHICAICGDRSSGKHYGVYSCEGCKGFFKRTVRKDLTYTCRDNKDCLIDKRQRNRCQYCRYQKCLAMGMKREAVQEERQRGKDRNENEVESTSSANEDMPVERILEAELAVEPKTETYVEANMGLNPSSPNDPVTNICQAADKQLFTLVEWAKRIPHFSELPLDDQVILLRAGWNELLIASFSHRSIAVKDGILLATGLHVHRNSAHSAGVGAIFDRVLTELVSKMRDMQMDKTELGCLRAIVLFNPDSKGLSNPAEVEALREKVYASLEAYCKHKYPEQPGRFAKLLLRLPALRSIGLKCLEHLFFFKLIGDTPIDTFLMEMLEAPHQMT
Summary of the method: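 COS-1 cells in DMEM with 10% FBS at 37 °C, 5% CO2, transfected with RXRα, an RXR-response-element luciferase reporter and a SEAP background vector. Cells were seeded at about 2.0 × 10⁴ per well with compound (DMSO below 1%) for 18 h. Luciferase was normalized to SEAP and expressed relative to 1 μM reference RXR full agonist as 100%. EC50 came from full dose-response curves. Triplicates, at least three experiments.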

With `Cc1cc2c(cc1-n1c(C(F)(F)F)nc3cc(C(=O)O)ccc31)C(C)(C)CCC2(C)C` the Activity (Rattus norvegicus) was “Toxic”, the Activity (Mus musculus) was “Non-toxic” and the Activity [1] was “Active”. It also gave an Emax [2] of 67%.
